Screening data from PubChem.
Insulin prom act: activators of insulin promoter-driven GFP, primary screen, imaging, TRM-6 cells (human fetal islet line), eGFP reporter, cell count. plate-scaled: unstimulated 0, stimulated control 100. activation, % at 2 µM. 0.81% of 130,000 active;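 active means activation at 2 µM above a set limit, confirmed on inspection of the cell images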;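 further: share of cells whose green reporter signal exceeds an intensity cutoff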
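System – TRM-6 insulin promoter–eGFP reporter cells · Probe or stimulus – 0.75 µM tamoxifen as reporter inducer · Dosing – single-point 2 µM compound dose · Incubation – tamoxifen pre-incubation 15 h overnight, then compound exposure 48 h at 37 °C · Measured by – fixed-cell fluorescence microscopy, eGFP plus Hoechst · Evaluation – percent GFP-positive cells normalized to per-plate controls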
Hits are given with their value; i = inactive. Only a selection was taken, and hits are over-represented in it overall.

SMILES	Insulin prom act
COCCOc1cc(-n2ccnc2SC)c(Cl)cc1Cl	i
Cc1ccc(/C=C(\C#N)c2nc3ccccc3[nH]2)s1	i
CC1CCN(C(=O)C2CCN(S(=O)(=O)c3cnc[nH]3)CC2)CC1	506
CC1(C)Cc2c(sc3[nH]c(=S)[nH]c(=O)c23)CO1	i
COc1ccc(-c2noc(CCN3C(=O)c4ccccc4C3=O)n2)cc1OC	i
O=S(=O)(c1ccc(S(=O)(=O)N(Cc2ccccc2)Cc2ccco2)cc1)N1CCCC1	494
COC(=O)CCN(C(=O)c1cc([N+](=O)[O-])cc([N+](=O)[O-])c1)c1ccccn1	i
Cc1ccc(-c2nnc(C)c(N3CCOCC3)n2)cc1	i
Cc1ccc(/C=C/C(=O)O)cc1S(=O)(=O)N(CCO)CCO	i
C/C(=N\Nc1nc(Cl)c(Cl)cc1Cl)c1ccc(S(=O)(=O)NCc2ccco2)cc1	i
CCCCC(C(=O)NC1CCCC1)N(Cc1ccco1)C(=O)Cn1nnc(-c2ccc(F)cc2)n1 (stereo unspecified)	i
COC(=O)c1cc(C(=O)Nc2cc(C)ccn2)cc([N+](=O)[O-])c1	i
CC(C)c1ccc(CN2CC(C(=O)Nc3ccccc3)CC2=O)cc1 (stereo unspecified)	i
CCC/C(=N\NC(=O)c1cccc(C)c1)c1ccccc1	i
c1ccc(Nc2nc(-c3cccnc3)cs2)nc1	i
COc1cc2nc(CN3CCN(S(=O)(=O)c4ccc(Cl)cc4)CC3)[nH]c(=O)c2cc1OC	i
C#CCn1c(=NC(=O)c2cc(-c3cccs3)nc3ccccc23)sc2cc(S(N)(=O)=O)ccc21	i
O=S(=O)(c1ccc(OCC(O)CN2CCN(c3ccccc3)CC2)cc1)N1CCOCC1 (stereo unspecified)	i
COc1ccc(CCc2nnc(CCC(=O)N(C)Cc3ccnc4ccccc34)o2)cc1	i
CCNC(=O)c1ccc(N(C)S(=O)(=O)c2cccs2)cc1	i
O=C(CSc1ncccn1)NC(=O)c1ccccc1	i
O=C(COc1ccc(Cl)cc1)Nc1ccccc1C(=O)NCc1ccco1	438
Cc1cc(=O)oc(C)c1C(=O)NCCCN1CCN(c2ccc(F)cc2)CC1	i
O=C(NCCCN1CCOCC1)C1Cc2c(ccc3ccccc23)O1 (stereo unspecified)	i
C/C(Nc1ccccc1)=C(/C#N)C(N)=O	i
SMILES	Insulin prom act
Cc1ccc(-c2nnc3c(C(F)(F)F)nc4ccccc4n23)cc1	i
C=C1C(O)C[C@H]2C(=C)CCC3[C@H](OC(=O)[C@]3(O)CO)[C@@H]12 (stereo partly specified)	275
COc1ccccc1N1CCN(C(CNS(=O)(=O)c2ccc(C)cc2)c2cccnc2)CC1 (stereo unspecified)	75.7
Cc1ccc(NC(=O)CSc2nnc(-c3cccnc3)s2)cc1	i
O=C(NC1CCCc2ccccc21)C1CCN(c2nnc(-n3cccc3)s2)CC1 (stereo unspecified)	186
O=C(CC1CC2CCC1C2)OCC(=O)c1c[nH]c2ccccc12 (stereo unspecified)	i
CCn1c(SCC(=O)NCc2cccs2)nc2c1c(=O)n(C)c(=O)n2C	i
COC(=O)c1sc(NC(=O)C2CCCO2)c(C(=O)OC)c1C (stereo unspecified)	428
COc1ccc(NS(=O)(=O)c2cc(C(=O)N3CCN(C(C)=O)CC3)ccc2Cl)cc1	i
CC1=NN(c2ccccc2)C(=O)/C1=C\N1CC(C)OC(C)C1 (stereo unspecified)	i
O=C(Nc1ccccc1C(=O)NCc1ccco1)NC1CCCCC1	i
O=C(O)c1cn(-c2ccccc2)c(=O)c2ccccc12	i
CCCCNC(=O)CSc1nc2ccsc2c(=O)n1C1CCN(C(=O)OCC)CC1	i
COc1ccccc1Nc1nc(N)nc(CN2CC(C)CC(C)C2)n1 (stereo unspecified)	i
COc1ccc(-n2c(C)cc(/C=C3\SC(=S)N(Cc4ccco4)C3=O)c2C)cc1	244.8
O=C1c2cccc3cccc(c23)C(=O)N1CC1CCN(S(=O)(=O)c2ccc(F)cc2)CC1	i
CCC(=O)N(c1ccc(F)cc1)C1C=CS(=O)(=O)C1 (stereo unspecified)	i
CCc1nnc(NC(=O)c2nc3nc(C)cc(C)n3n2)s1	i
CCOc1cc2[nH]c(=O)n(CC3CCC(C(=O)NCCCOC)CC3)c(=O)c2cc1OCC (stereo unspecified)	171
COc1ccc(OC)c(NC(=O)CCNS(=O)(=O)c2ccc3c(c2)oc(=O)n3C)c1	i
O=C(NC1CCCc2ccccc21)C1CCN(S(=O)(=O)c2ccccc2F)CC1 (stereo unspecified)	i
CCC(CO)n1c(=S)[nH]c2cc(OC)c(OC)cc2c1=O (stereo unspecified)	i
CN(Cc1cccs1)CC(O)COCc1ccco1 (stereo unspecified)	i
CNC(=S)/N=C/NOCc1c(Cl)cccc1Cl	i
CC(=O)c1ccc(NC(=O)N2CCN(c3cccc(Cl)c3)CC2)cc1	i
SMILES	Insulin prom act
COc1cc(/C=C(\C#N)c2nc3ccccc3[nH]2)cc(Br)c1OCc1ccc(F)cc1	i
O=C1N(Cc2cccc(Cl)c2)C[C@@H]2C[C@@H](c3ccco3)N3CCC[C@@]123	683.3
COc1ccc2c(-c3ccccc3)cc(SCC(=O)N(C)C)nc2c1	i
COc1cc(OC)c(CNC2CCCCCC2)cc1Br	i
O=c1ccn(-c2ccccc2)[nH]1	i
O=C(CN1CCN(c2ccccc2)CC1)Nc1ccc(OCc2ccccc2)cc1	i
COc1ccc(CN2C(=O)/C(=C/c3ccncc3)SC2=S)cc1	i
Cc1cc(C2(c3ccc(O)c(C)c3)C(=O)Nc3ccccc32)ccc1O	126.7
CCOC(=O)CNC(=S)N(Cc1ccc(C)cc1)Cc1ccc(C)o1	i
